# Screening results: PubChem BioAssay, The Scripps Research Institute Molecular Screening Center
# OXTR potentiator = human OXTR potentiators, primary screen, fluorescence, CHO-OTR cells, Fluo-8 calcium; hit rate 0.061% among 320,000; Fluo-8 calcium fluorescence, potentiator mode; 0% = oxytocin EC15, 100% = EC100; AID 2445, 2010; activation, % at 3 µM;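 active = activation above that plate's cutoff, the mean activation of tested compounds plus 3 SD, cut at about 6.6% in these data, passing the limit was not always enough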
#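 test system = CHO-OTR cells, human receptor | compound = single-point 3.0 µM | schedule = 6 min compound pre-incubation at room temperature, 100 s kinetic read | signal = Fluo-8 no-wash calcium dye fluorescence, excitation 470-495 nm, emission 515-575 nm | repeats = single well per compound, singlicate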
# V1R ag counter = agonists of human V1a receptor, primary screen, counter-screen for OXTR agonist project, fluorescence, CHO-V1R cells. Vasopressin V1a receptor (Homo sapiens), P37288. Fluo-8 calcium fluorescence, agonist mode; 0% DMSO, 100% 3 nM vasopressin. activation, % at 3 µM. hit rate 0.25% among 320,000;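 active = activation above the mean activation of all tested compounds plus 3 SD, per screening run, cut at about 20% in these data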;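 also: signal is peak over basal fluorescence ratio across a 100 second FLIPR read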
# Target sequence (P37288 whole entry, looked up): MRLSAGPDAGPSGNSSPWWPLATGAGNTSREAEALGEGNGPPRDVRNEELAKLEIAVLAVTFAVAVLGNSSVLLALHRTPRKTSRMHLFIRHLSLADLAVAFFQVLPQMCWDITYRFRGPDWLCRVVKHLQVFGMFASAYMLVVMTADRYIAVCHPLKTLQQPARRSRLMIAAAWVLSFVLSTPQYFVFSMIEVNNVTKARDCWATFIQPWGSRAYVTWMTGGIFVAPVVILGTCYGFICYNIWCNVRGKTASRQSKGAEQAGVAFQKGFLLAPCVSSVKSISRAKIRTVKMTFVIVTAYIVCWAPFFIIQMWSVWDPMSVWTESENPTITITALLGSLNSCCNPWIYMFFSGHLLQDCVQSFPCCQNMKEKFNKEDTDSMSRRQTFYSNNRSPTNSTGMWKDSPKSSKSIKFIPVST
# OXTR agonist = human OXTR agonists, primary screen, fluorescence, CHO-OTR cells, Fluo-8 calcium; Fluo-8 calcium fluorescence; normalized: DMSO 0%, oxytocin 100%; activation, % at 3 µM; hit rate 0.32% among 320,000;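 active = activation above the mean of all tested compounds plus 3 SD, cutoff set per screening run, cut at about 20% in these data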;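 also: peak over basal fluorescence ratio from a 100 s FLIPR kinetic read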
# TAAR1 agonist = human TAAR1 agonists, primary screen, Fluo-8 calcium fluorescence, CHO RD-HGA16 cells | Trace amine-associated receptor 1 (Homo sapiens), Q96RJ0 | vehicle wells 0%, saturating PEA agonist 100% | activation, % at 3 µM | hit rate 0.99% among 360,000;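 active = activation above the mean activation of all test compounds in the run plus 3 SD, cut at about 38% in these data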
#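 Signal – calcium-sensitive Fluo-8 signal, excitation 470-495, emission 515-575 nm · System – RD-HGA16 (CHO) cells co-expressing Gα16 and hTAAR1 · Incubation – 17-24 h seeding, 75 min 37 °C dye, 30 min RT · Compound dosing – 3 µM single concentration · Repeats – no replicates (n 1)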
# TAAR1 antag = human TAAR1 antagonists, primary screen, Fluo-8 calcium fluorescence, CHO RD-HGA16 cells. inhibition, % at 3 µM. hit rate 1.5% among 360,000. AID 624466, 2012. antagonist. Trace amine-associated receptor 1 (Homo sapiens), Q96RJ0;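 active = inhibition above a per-plate cutoff, the mean inhibition of test compounds on that plate plus 3 SD, cut at about 49% in these data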
#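 System: CHO RD-HGA16 cells bearing hTAAR1. Reagent: EC80 β-phenethylamine stimulus. Schedule: seeding 17-24 h prior, 75-min 37 °C, 30-min RT dye loading. Signal: Fluo-8 intracellular calcium dye fluorescence, real-time kinetic reads. Read-out: % inhibition from peak post-agonist over basal fluorescence ratio. Benchmarks: vehicle wells and EC80 agonist wells. Replicates: n of 1.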
# Hits are given with their value; n = inactive; x = not tested or not shown. Compounds with a hit are over-represented: about 2.3% of the library has one in this group of screens.
SMILES,OXTR potentiator,V1R ag counter,OXTR agonist,TAAR1 agonist,TAAR1 antag
C=CCN(c1ccccc1)S(=O)(=O)c1ccc(Cl)c(C(=O)OCC(=O)c2[nH]c(C)c(C(C)=O)c2C)c1,n,n,n,n,50
CC1(C)O[C@@H]2[C@H](O1)[C@@H](O)C[C@H]2n1cnc2c(Cl)ncnc21,x,x,x,n,n
O=c1[nH]c(CN2CCCCC2)ccc1O,x,x,x,n,n
COC(=O)[C@@H](NC(=O)NCc1cccs1)C(C)C,n,n,n,n,n
CC(C)(C)C(=O)Nc1ccccc1C(=O)Nc1cc(Cl)ccc1Cl,n,n,n,54,n
O=C(COc1cccnc1[N+](=O)[O-])NC1CCS(=O)(=O)C1 (stereo not drawn),n,n,n,n,n
COc1ccc(/C=N/Nc2cn[nH]c(=O)c2Cl)cc1,n,n,n,41.1,n
COC(=O)c1ccc(NS(=O)(=O)c2ccc3c(c2)n(C)c(=O)n3C)cc1,n,n,n,n,n
Cc1ccc(Sc2ccc(S(=O)(=O)Nc3ccc(C(=O)O)cc3)cc2)cc1C,n,20.9,25.3,n,56.5
COC(=O)[C@]1(Cc2ccccc2)N[C@H](CN(C)C(=O)c2ccc(C(C)(C)C)cc2)[C@@H]2C(=O)N(Cc3ccccc3)C(=O)[C@@H]21,n,n,n,n,n
COc1ccc(C(=O)N2CCN(S(=O)(=O)c3ccc(Cl)cc3)CC2)cc1S(=O)(=O)N1CCOCC1,x,x,x,n,n
CCOC(=O)Cc1ccc(Nc2nc(NCc3ccccc3)nc3ccsc23)cc1,x,x,x,n,71.8
O=C(Cn1c(=O)n(CCc2c[nH]c3ccccc23)c(=O)c2cccnc21)Nc1ccccc1F,n,n,n,n,51.7
COc1ccc(Nc2ncnc3sccc23)c(OC)c1,n,n,n,n,n
Cc1c(NC(=O)Nc2ccc(Cl)c(Cl)c2)sc(=S)n1C,n,n,n,41,n
CSc1nsc(SCC(=O)Nc2ccccc2F)n1,n,n,n,n,n
Nc1cc(OC(=O)c2cccs2)nn1S(=O)(=O)c1ccc(F)cc1,n,n,n,41.5,n
CC(=O)C1=C(C)N(Cc2ccc(Cl)cc2)C(=S)NC1c1cccc(Br)c1 (stereo not drawn),x,x,x,n,n
Cc1ccc(C(C)C)c(OCCn2c(=O)oc3ccccc32)c1,n,n,n,n,72.2
CCC(C)NC(=O)c1cc(-c2cccs2)nc2ccccc12 (stereo not drawn),n,n,n,n,n
COc1cccc(CNCc2ccc(OC)cc2OC)c1,n,n,n,n,n
C=CCNc1nc(NCCCN2CCCC2=O)c2sc(-c3ccccc3)cc2n1,x,x,x,n,n
CN(CC(=O)Nc1cccc(F)c1)C(=O)c1ccc(C2SCCS2)cc1,n,n,n,n,n
C#CCOCCOCCOCCNc1nc(N2CCN(C(=O)[C@H](CCCN=C(N)N)n3cc(C(N)[C@@H](C)CC)nn3)CC2)nc(N2CCN(C(=O)[C@H](CCC(=O)O)n3cc([C@@H](N)CCCCN)nn3)CC2)n1 (stereo partly drawn),n,n,n,n,n
O=C(COc1ccccc1)Nc1nc(-c2ccc(S(=O)(=O)N3CCOCC3)cc2)cs1,n,n,n,n,55
SMILES,OXTR potentiator,V1R ag counter,OXTR agonist,TAAR1 agonist,TAAR1 antag
CN(C)c1ccc(-c2csc(C(O)c3ccc(F)c(F)c3)n2)cc1 (stereo not drawn),x,x,x,100,99
CN(C)S(=O)(=O)Oc1cccc(C(=O)Nc2ccc(Cl)c(Cl)c2)c1,n,n,n,40.6,60.5
COc1cc(NC(=O)c2cc([N+](=O)[O-])ccc2NC(=O)CN2CCN(c3ccccn3)CC2)cc(OC)c1,n,n,n,n,60.7
CC(=O)c1cccc(NC(=O)CSC(=O)c2ccccc2)c1,n,n,n,38.4,n
COc1ccc(CC(N)c2csc(NC(=O)C(c3ccccc3)c3ccccc3)n2)cc1 (stereo not drawn),x,x,x,47,n
O=C(Nc1ccc(N2CCOCC2)c(Cl)c1)c1ccc2c(c1)OCCO2,n,n,n,n,n
O=C(Nc1ccc([N+](=O)[O-])cc1)Nc1ccc(OC(F)F)c(Cl)c1,n,n,n,n,60
